Cl transport mod = KCC2 cotransporter modulators, thallium flux, primary screen, cell-based, HEK293 KCC2, FluoZin-2 fluorescence, MLSMR; Solute carrier family 12 member 5 (Homo sapiens), Q9H2X9; KCC2 cells, thallium flux FluoZin-2 fluorescence; B-score of Tl+ flux slope (higher = more flux/activation; lower = inhibition) at 10 µM; 190,000 compounds, 2.2% hits;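 active = thallium flux slope and its plate-corrected score both differing from the plate sample mean at a set confidence after two filtering rounds, in either direction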;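 note: slope of fluorescence scaled to starting intensity during 10 to 20 s after thallium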
WT yeast gro inh = growth inhibition of WT strain, primary screen, mitochondrial fusion inhibitor project, WT and mutant strains, chemical genetic | mitochondrial fusion phenotypic screen | inhibition, % at 10 µM | 190,000 compounds, 2.1% hits | AID 1362, 2008; in the data active = inhibition above about 58%; tested in S. cerevisiae
Yeast life ext = compounds extending yeast replicative lifespan, primary screen, S. cerevisiae, OD615 | S. cerevisiae growth with nicotinamide; deaD strain in restrictive glucose medium | inhibition of the nicotinamide effect, % at 10 µM | 130,000 compounds, 0.68% hits | AID 775, 2007;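 active = inhibition above a set limit, placed 3 SD over the median of all compounds, cut at about 26% in these data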
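Assay system: DeaD-strain S. cerevisiae. Medium: CSMM-D glucose medium, restrictive. Reagent: nicotinamide, 1.5 mM, co-present with compound. Compound: 10 µM single point, 0.25% DMSO. Schedule: culture preincubation 4 h, compound exposure 48 h, both 30 °C. Detection: absorbance at 615 nm.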
BB579 growth dn = growth inhibitors of yeast BB579 in restrictive medium, primary screen, yeast lifespan-shortening project, S. cerevisiae; OD615, 48 h; inhibition, % at 10 µM; 140,000 compounds, 0.51% hits;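 active = inhibition above a set limit, 3 SD over the mean compound inhibition, cut at about 44% in these data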
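System: Saccharomyces cerevisiae DeaD strain BB579, replicative lifespan model yeast | Buffer or medium: Restrictive glucose-based CSMM-D medium | Times: 4 h preincubation and 48 h exposure at 30 °C | Detection: OD615 turbidity measurement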
RAM network inh = inhibitors of the yeast RAM network, primary screen, dse1pr::URA3 reporter, 5-FOA selection; S. cerevisiae dse1pr::URA3 reporter, 5-FOA growth OD615, 2 d; analog-sensitive cbk1-as2 kinase mutant strain; inhibition, % at 50 µM; 190,000 compounds, 1.8% hits;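 active = inhibition above a set limit, 3 SD over mean compound inhibition, cut at about 8.4% in these data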;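 note: inhibition rescues growth on 5-FOA so higher OD means more RAM inhibition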
Numbers stand for hits; - = inactive; . = no result shown. Only some compounds are listed: those with a hit (about 5.5% of all), similar ones and a draw of the others.

SMILES	Cl transport mod	WT yeast gro inh	Yeast life ext	BB579 growth dn	RAM network inh
O=C1CCCCCCC1Sc1ccccc1[N+](=O)[O-] (configuration not stated)	-	-	-	-	-
CCOc1ccc(-n2cc(-c3ccccc3)c3c(N4CCOCC4)ncnc32)cc1	-	59	.	.	-
c1ccc(-c2cc3ccccc3nc2N2CCCC2)cc1	.	-	-	-	-
C/C(=N\OCC(=O)NC12CC3CC(CC(C3)C1)C2)c1cc2ccccc2o1	-	66	-	-	-
Cc1ccc(SCc2ccc(C(=O)Nc3ccccc3C(=O)NC(C)C)cc2)cc1	-	-	-	-	9.1
C=C(C)c1cccc(C(C)(C)NC(=O)N2CCCC(C(N)=O)C2)c1 (configuration not stated)	-	-	-	-	-
N=c1n(CCN2CCOCC2)c2ccccc2n1CC(=O)c1ccc(Cl)c(Cl)c1	-	-	-	95	-
O=c1c2c3c(sc2n2cnnc2n1CCc1ccccc1)CCCC3	.	-	-	-	8.9
O=C(O)c1cccc(NS(=O)(=O)c2ccc3c(c2)C(=O)c2ccccc2C3=O)c1	-	.	.	.	.
Clc1cccc(Cl)c1/C=C/c1nc2ccccc2[nH]1	-	81	-	-	-
COc1ccccc1N1C(=O)c2cccc3c(C(=O)O)ccc(c23)C1=O	-	-	-	-	-
CC(C)c1nc(N2CCCC2)c(C#N)c2c1CCCC2	-	70	-	-	-
COC(=O)c1cc2ccccc2c(-c2c(OC)c(C(=O)OC)cc3ccccc23)c1OC	-	72	-	-	-
CC1CCN(c2nc(/C=C/c3ccccc3)nc3ccccc23)CC1	-	-	-	91	-
Fc1cccc(F)c1-n1c(CN2CCCCC2)csc1=S	-	-	.	.	-
CCOc1cc(CNCCO)cc(Br)c1OCc1ccc(Cl)cc1Cl	.	-	-	96	-
O=C(/C=C/Nc1cccc(C(F)(F)F)c1)C(F)(F)F	-	65	-	-	-
OC(CNCCc1ccc(C(F)(F)F)cc1)COc1ccc2ccccc2c1 (configuration not stated)	-	-	-	63	-
CN1CCN(c2cc(N3CCc4ccccc4C3)c(F)cc2[N+](=O)[O-])CC1	-	87.3	-	-	-
COc1cc(C(=O)NC(CCSC)C(=O)OCC(=O)C(C)(C)C)cc(OC)c1OC (configuration not stated)	-	-	.	.	-
Cc1cc(=O)oc2cc(OCC3CC(c4ccc(Cl)cc4)=NO3)ccc12 (configuration not stated)	.	65	-	-	-
S=C(N/N=C/c1ccc2c(c1)OCO2)NC1CC2CCC1C2 (configuration not stated)	-	.	.	.	.
Cc1ccc(-n2c(C)cc(C(=O)NS(=O)(=O)c3ccc(C)cc3)c2C)cc1	-	-	-	-	8.6
CCNC(=S)NN(c1ccccc1)c1ccccc1	-	-	-	-	-
O=C(CSc1nnc(-c2ccco2)n1Cc1ccccc1)NCc1ccccc1	-	-	.	-	-
SMILES	Cl transport mod	WT yeast gro inh	Yeast life ext	BB579 growth dn	RAM network inh
O=c1c2ccccc2[nH]c(=S)n1C1CCCCC1	69	-	-	-	-
O=C(O)/C=C\C(=O)Nc1ccc(F)c(F)c1F	-	.	.	.	.
O=P(OCC1CC1)(c1ccccc1)c1ccccc1	-	-	-	-	-
CC(C)(C)NC(=O)CCCSc1nc2ccccc2s1	-	-	.	.	-
Cc1cc2cc(CNC(=O)Cc3cccs3)ccc2n1C	-	-	.	.	.
Cc1ccc(-c2cc3ccccc3nc2N2CCOCC2)cc1	-	59	.	.	-
CCCCSc1nnc([C@H](C)NC(=O)OC(C)(C)C)o1	-	-	-	-	-
Cc1cccn2c(=O)c(C=O)c(N3CCSCC3)nc12	-	.	.	.	.
